What was measured:
MIA PaCa-2 [1] = test: Growth inhibition of human MIAPaCa2 cells at 10 uM after 48 hrs by MTT assay relative to control; type: functional; details: MIA PaCa-2, 48 h, read-out: GI
Method in brief: (§1)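 Single-concentration primary screen at 10 μM by MTT assay. Cells were NCI-sourced cancer lines grown in appropriate medium at 37 °C, 95% humidity, 5% CO2. Growth inhibition is expressed relative to control.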

[2] = molecular target: CDK2/Cyclin A2 (Homo sapiens) (UniProt P24941+P20248); test: Inhibition of CDK2/cyclin A (unknown origin) at 0.5 uM using histone H1 as substrate after 30 mins in presence of [33P]-gamma-ATP by filter binding assay relative to control; type: protein-complex assay
PC-3 [3] = test: Growth inhibition of human PC3 cells after 48 hrs by MTT assay; type: functional; details: PC-3, 48 h
Method in brief: (§2)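 Cancer cell lines sourced from the National Cancer Institute (USA). Cells kept in appropriate growth medium at 37 °C, 95% humidity, 5% CO2. Antiproliferation read by tetrazolium (MTT) assay. GI50 values were determined only for compounds selected after an initial single-concentration screen.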

CDK9/cyclin T1 = CDK9/cyclin T1 (Homo sapiens, UniProt P50750); test: Inhibition of CDK9/cyclin T1 (unknown origin) using YSPTSPSYSPTSPSYSPTSPKKK as substrate after 30 mins in presence of [33P]-gamma-ATP by filter binding assay; type: protein-complex assay
MCF7 [4] = test: Growth inhibition of human MCF7 cells at 10 uM after 48 hrs by MTT assay relative to control; type: functional; details: MCF7, 48 h, read-out: GI; method in brief: as §1
HL-60 [5] = test: Growth inhibition of human HL60 cells at 10 uM after 48 hrs by MTT assay relative to control; type: functional; details: HL-60, 48 h, read-out: GI; method in brief: as §1
CDK2/Cyclin A2 = CDK2/Cyclin A2 (Homo sapiens, UniProt P24941); test: Inhibition of CDK2/cyclin A (unknown origin) using histone H1 as substrate after 30 mins in presence of [33P]-gamma-ATP by filter binding assay; type: protein-complex assay
Caco-2 [6] = test: Growth inhibition of human Caco2 cells after 48 hrs by MTT assay; type: functional; details: Caco-2, 48 h; method in brief: as §2
MIA PaCa-2 [7] = test: Growth inhibition of human MIAPaCa2 cells after 48 hrs by MTT assay; type: functional; details: MIA PaCa-2, 48 h; method in brief: as §2
MCF7 [8] = test: Growth inhibition of human MCF7 cells after 48 hrs by MTT assay; type: functional; details: MCF7, 48 h; method in brief: as §2
HL-60 [9] = test: Growth inhibition of human HL60 cells after 48 hrs by MTT assay; type: functional; details: HL-60, 48 h; method in brief: as §2
Caco-2 [10] = test: Growth inhibition of human Caco2 cells at 10 uM after 48 hrs by MTT assay relative to control; type: functional; details: Caco-2, 48 h, read-out: GI; method in brief: as §1
PC-3 [11] = test: Growth inhibition of human PC3 cells at 10 uM after 48 hrs by MTT assay relative to control; type: functional; details: PC-3, 48 h, read-out: GI; method in brief: as §1
[12] = molecular target: CDK9/cyclin T1 (Homo sapiens) (UniProt O60563+P50750); test: Inhibition of CDK9/cyclin T1 (unknown origin) at 0.5 uM using YSPTSPSYSPTSPSYSPTSPKKK as substrate after 30 mins in presence of [33P]-gamma-ATP by filter binding assay relative to control; type: protein-complex assay
Homo sapiens = organism: Homo sapiens; test: Selectivity ratio of IC50 for CDK2/cyclin A (unknown origin) to IC50 for CDK9/cyclin T1 (unknown origin)
MIA PaCa-2 [13] = test: Cell cycle arrest in human MIAPaCa2 cells assessed as accumulation at G2 phase at 2 uM after 24 hrs by propidium iodide staining-based flow cytometric method (reference value: 30%); type: functional
MIA PaCa-2 [14] = test: Cell cycle arrest in human MIAPaCa2 cells assessed as accumulation at G1 phase at 2 uM after 24 hrs by propidium iodide staining-based flow cytometric method (reference value: 36%); type: functional
MIA PaCa-2 [15] = test: Cell cycle arrest in human MIAPaCa2 cells assessed as accumulation at S phase at 2 uM after 24 hrs by propidium iodide staining-based flow cytometric method (reference value: 33%); type: functional
MIA PaCa-2 [16] = test: Induction of apoptosis in human MIAPaCa2 cells at 2 uM after 24 hrs by propidium iodide staining-based flow cytometric method relative to control; type: functional

Sequence of CDK9/cyclin T1 (O60563 whole entry): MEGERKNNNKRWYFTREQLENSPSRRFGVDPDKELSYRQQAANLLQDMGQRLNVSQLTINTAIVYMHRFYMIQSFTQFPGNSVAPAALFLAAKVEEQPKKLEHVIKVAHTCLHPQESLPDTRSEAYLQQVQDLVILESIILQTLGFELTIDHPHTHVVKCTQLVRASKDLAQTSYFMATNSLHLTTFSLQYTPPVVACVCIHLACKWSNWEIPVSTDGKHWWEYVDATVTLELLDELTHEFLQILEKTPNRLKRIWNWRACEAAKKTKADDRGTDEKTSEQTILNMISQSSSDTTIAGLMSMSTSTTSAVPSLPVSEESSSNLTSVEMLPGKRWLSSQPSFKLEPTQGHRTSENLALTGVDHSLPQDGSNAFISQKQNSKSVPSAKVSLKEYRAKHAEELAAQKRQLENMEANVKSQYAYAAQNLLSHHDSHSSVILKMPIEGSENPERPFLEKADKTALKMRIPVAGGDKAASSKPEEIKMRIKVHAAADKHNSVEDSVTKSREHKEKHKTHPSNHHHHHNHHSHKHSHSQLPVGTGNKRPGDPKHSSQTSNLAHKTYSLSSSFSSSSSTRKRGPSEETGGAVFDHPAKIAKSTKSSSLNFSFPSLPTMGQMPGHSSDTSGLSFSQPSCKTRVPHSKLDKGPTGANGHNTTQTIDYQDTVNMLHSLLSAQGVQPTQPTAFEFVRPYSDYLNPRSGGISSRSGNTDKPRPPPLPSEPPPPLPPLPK
Sequence of CDK9/cyclin T1 (P50750 whole entry): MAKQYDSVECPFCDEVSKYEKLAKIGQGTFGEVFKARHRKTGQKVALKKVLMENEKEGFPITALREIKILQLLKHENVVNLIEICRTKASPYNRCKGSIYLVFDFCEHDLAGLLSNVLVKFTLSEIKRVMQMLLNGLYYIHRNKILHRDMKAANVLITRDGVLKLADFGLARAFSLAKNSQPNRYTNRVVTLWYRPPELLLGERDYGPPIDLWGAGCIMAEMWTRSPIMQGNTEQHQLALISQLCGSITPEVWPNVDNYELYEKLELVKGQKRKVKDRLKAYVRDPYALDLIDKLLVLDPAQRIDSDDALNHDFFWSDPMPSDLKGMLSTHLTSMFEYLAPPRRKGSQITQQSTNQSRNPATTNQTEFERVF

Row | inhibition [2] [%] | GI50 (PC-3 [3]) [µM] | IC50 (CDK9/cyclin T1) [µM] | IC50 (CDK2/Cyclin A2) [µM] | GI50 (Caco-2 [6]) [µM] | GI50 (MIA PaCa-2 [7]) [µM] | GI50 (MCF7 [8]) [µM] | GI50 (HL-60 [9]) [µM] | inhibition [12] [%] | Ratio IC50 (Homo sapiens) | Structure (SMILES) | inhibition of growth at 10 µM (MIA PaCa-2 [1]) [%] | inhibition of growth at 10 µM (MCF7 [4]) [%] | inhibition of growth at 10 µM (HL-60 [5]) [%] | inhibition of growth at 10 µM (Caco-2 [10]) [%] | inhibition of growth at 10 µM (PC-3 [11]) [%] | Activity (MIA PaCa-2 [13]) [%] | Activity (MIA PaCa-2 [14]) [%] | Activity (MIA PaCa-2 [15]) [%] | Activity (MIA PaCa-2 [16]) [%]
1 | 5 | 10 | 0.28 | 3 | 9 | 10 | 2 | 20 | 53 | 10 | CN1CC[C@H](c2c(O)cc(O)c3c(=O)cc(/C=C/c4cccc(Cl)c4)oc23)[C@H](O)C1 | 52 | 82 | 35 | 55 | 53 | – | – | – | –
2 | 5.2 | 58 | 0.066 | 0.925 | 3.7 | 2 | 31 | 1 | 66 | – | CN1CC[C@H](c2c(O)cc(O)c3c(=O)cc(/C=C/c4ccccc4)oc23)[C@H](O)C1 | 87 | 8 | 91 | 72 | 10 | – | – | – | –
3 | – | 19 | – | – | 25 | 19 | 28 | 10 | – | – | Cc1cc(=O)c2c(O)cc(O)c([C@H]3CCN(C)C[C@H]3O)c2o1 [ROHITUKINE] | 2 | 15 | 83 | 12 | 33 | – | – | – | –
4 | 42 | 2 | 0.0115 | 0.608 | 8 | 1 | 8 | 3 | 92 | 52 | CN1CC[C@H](c2c(O)cc(O)c3c(=O)cc(/C=C/c4c(F)c(F)c(F)c(F)c4F)oc23)[C@H](O)C1 | 89 | 64 | 80 | 59 | 82 | – | – | – | –
5 | 43 | > 100 | 0.35 | 1.8 | 4 | 4 | 5 | 4 | 80 | – | CN1CC[C@H](c2c(O)cc(O)c3c(=O)cc(/C=C/c4c5ccccc5cc5ccccc45)oc23)[C@H](O)C1 | 77 | 78 | 78 | 44 | 75 | – | – | – | –
6 | 2 | 31 | 0.31 | 3.3 | 5.6 | 2 | 49 | 8 | 71 | 10 | CN1CC[C@H](c2c(O)cc(O)c3c(=O)cc(/C=C/c4ccc(Cl)cc4)oc23)[C@H](O)C1 | 88 | 10 | 58 | 70 | 12 | – | – | – | –
7 | 10 | 17 | 0.16 | 1.41 | 9 | 8 | 9 | 9 | 75 | 10 | CN1CC[C@H](c2c(O)cc(O)c3c(=O)cc(/C=C/c4ccccc4Cl)oc23)[C@H](O)C1 | 59 | 63 | 61 | 65 | 22 | – | – | – | –
8 | – | – | – | – | – | – | – | – | – | – | CC[C@@]1(O)C(=O)OCc2c1cc1n(c2=O)Cc2cc3ccccc3nc2-1 [CAMPTOTHECIN] | – | – | – | – | – | 31 | 42 | 26 | 3.3
9 | 53 | 7 | 0.029 | 0.466 | 8 | 2 | 3 | 8 | 88 | – | CN1CC[C@H](c2c(O)cc(O)c3c(=O)cc(/C=C/c4cccc(F)c4)oc23)[C@H](O)C1 | 67 | 83 | 60 | 61 | 67 | – | – | – | –
10 | 9 | 20 | 0.26 | 1.52 | 7 | 3 | 8 | 8 | 60 | – | CN1CC[C@H](c2c(O)cc(O)c3c(=O)cc(/C=C/c4ccccc4F)oc23)[C@H](O)C1 | 60 | 62 | 62 | 68 | 25 | – | – | – | –
11 | 17 | – | – | – | – | – | – | – | 0 | – | Cc1cc(=O)c2c(O)c(CN3CCCC3C(=O)O)c(O)c([C@H]3CCN(C)C[C@H]3O)c2o1 (stereo partly specified) | 10 | 21 | 16 | 30 | 0 | – | – | – | –
12 | 6 | – | – | – | – | – | – | – | 0 | – | Cc1cc(=O)c2c(O)cc(OCc3ccccc3Br)c([C@H]3CCN(C)C[C@H]3O)c2o1 | 30 | 45 | 3 | 35 | 32 | – | – | – | –
13 | 4 | – | – | – | – | – | – | – | 0 | – | Cc1cc(=O)c2c(O)c(CN3CCC(Cc4ccccc4)CC3)c(O)c([C@H]3CCN(C)C[C@H]3O)c2o1 | 18 | 17 | 28 | 21 | 16 | – | – | – | –
